The structures appear in SMILES notation.

A short description of the data set: Toxicity liver stage against HepG2, at 10uM. Type of data set: cell-based. The arrangement: test concentration 10 uM, cell line HepG2-A16-CD81EGFP. Conditions: human, HepG2-A16-CD81EGFP cells; read-out: INHIBITION
Summed up: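 Uninfected HepG2-A16-CD81EGFP cells, 3 × 10^3 per well, 1536-well, plated on prespotted compound at 10 μM final, parasite-free screening media added to match infected plates; puromycin 10 μM positive, DMSO 0.5% negative; run in parallel with 48 h PbLuc assay at 37 °C, 5% CO2; viability by CellTiter-Glo luminescence, normalized to controls.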
As for `CCCc1cc(C(=O)N(C)Cc2cccc3ncccc23)n(C)n1`, the cytotoxicity at 10 µM was -0.758%.

On to `CN1CCN(c2ccccc2NC(=O)NCCc2ccccc2)CC1`, for which the cytotoxicity at 10 µM is -4.63%.

On to `CC(=O)c1ccc(-n2c(C)cn(CCS(C)(=O)=O)c2=O)cc1`, for which the cytotoxicity at 10 µM came out at 11.5%.

`CC(=O)c1cc(Br)cc(F)c1OCC(=O)NC1CC1`: the cytotoxicity at 10 µM was -6.16%.

As for `Cc1ccc(-c2nc(CNCCn3cccn3)cs2)o1`, the cytotoxicity at 10 µM is -5.9%.

Turning to `O=C(NCCC1CN(C2CCCC2)CCO1)c1c[nH]c(=O)[nH]c1=O` (configuration not stated), the cytotoxicity at 10 µM turned out to be 0.0436%.

In the case of `O=C(c1n[nH]c2c1CCC2)N1CCCC1c1nc(-c2ccccn2)no1` (configuration not stated), the cytotoxicity at 10 µM is -1.82%.

Regarding `CN(Cc1ccccc1)C(=O)CCS(=O)(=O)c1ccc2c(c1)OCCO2`, the cytotoxicity at 10 µM was -7.08%.

With `CCc1nc(C(=O)NCc2ccc(N3CCNC(=O)C3)c(F)c2)c[nH]1`, the cytotoxicity at 10 µM is -7.12%.

In the case of `Cn1c2ncccc2c(=O)n1CC(=O)NCCC1=CCCCC1`, the cytotoxicity at 10 µM stood at 19%.

Take `O=C(c1ccnnc1)N1C[C@@H]2OCCN(CCN3CCCC3)[C@@H]2C1`: the cytotoxicity at 10 µM was 4.22%.

Turning to `CCCc1nc(CN(C)CCOc2ccccc2)cs1`, the cytotoxicity at 10 µM is -8.53%.

With `CC(=O)N(Cc1ncc(C(C)C)o1)C1CCN(Cc2ncc[nH]2)C1` (configuration not stated), the cytotoxicity at 10 µM is -6.02%.

Turning to `CCOc1cccc(CNc2cnn(CC(C)C)c2CC)c1`, the cytotoxicity at 10 µM worked out at 2.93%.

`Cc1nnn2c1COC(CNC(=O)c1cccn1C)C2` (configuration not stated): the cytotoxicity at 10 µM was determined as 6.09%.

For the compound `Cc1cccc(N(CCC(N)=O)CC(=O)Nc2cc(Cl)ccc2Cl)c1`, the cytotoxicity at 10 µM turned out to be 11.3%.

`O=C1CN(CC[C@@H](O)c2ccccc2)CCN1c1ccccc1Cl`: the cytotoxicity at 10 µM worked out at 1.29%.

`COc1cccc2c1OCCCN(c1nc3c(c(=O)[nH]1)CCNCC3)C2`: the cytotoxicity at 10 µM is -5.24%.

In the case of `Cc1ccc(Cl)cc1-n1nnnc1C1(N2CCCC2)CCCC1`, the cytotoxicity at 10 µM is 1.18%.

As to `CCc1nc(Cn2c(=O)n(C)c3ccccc32)no1`, the cytotoxicity at 10 µM is -45.1%.

For `CC(C)c1ccc(OCC(=O)N2CCOCC2c2ncon2)cc1` (configuration not stated), the cytotoxicity at 10 µM was -9.01%.

Take `CSc1[nH]nc(NC(=O)c2ccncc2)c1C#N`: the cytotoxicity at 10 µM stood at 10.6%.

For the compound `COc1cccc(C=CCCN2CCC(C(=O)N3CCCC3)CC2)c1`, the cytotoxicity at 10 µM amounted to 7.09%.

As for `CN(C)Cc1nnc2n1CCN(Cc1cccnc1)C2`, the cytotoxicity at 10 µM was -0.588%.

In the case of `CC(=O)N1CCc2nnc(C3CCCCN3CC3CCCCC3)n2CC1` (configuration not stated), the cytotoxicity at 10 µM amounted to 10.2%.

For the compound `CCc1nc(CN2CCCC2C(=O)NC)cs1` (configuration not stated), the cytotoxicity at 10 µM is -3.09%.

Turning to `CC(O)CN1CCN(C(=O)c2cccc(CC#N)c2)CC1` (configuration not stated), the cytotoxicity at 10 µM was -3.74%.

With `O=C1CCC2(CCOC2)CN1CCCOc1cccnc1` (configuration not stated), the cytotoxicity at 10 µM was -16.1%.

For the compound `Cn1cc(C(=O)N[C@@H]2CN(Cc3cccs3)[C@@H]3CCCO[C@@H]32)cn1`, the cytotoxicity at 10 µM is -13.4%.

For `CC(=O)Nc1ccc(CNc2ccn(Cc3ccccc3)n2)cc1`, the cytotoxicity at 10 µM was determined as 10.1%.

`CC(C)(C)c1nc(CN2CCCN(Cc3cccs3)CC2)no1`: the cytotoxicity at 10 µM is 6%.

Consider `CCOc1ncccc1CNC(=O)c1c(C)oc(C)c1C`, for which the cytotoxicity at 10 µM was -3.75%.

`COCCOCC(=O)NC(C#N)c1cccc(Cl)c1Cl` (configuration not stated): the cytotoxicity at 10 µM is 7.84%.

For the compound `CCN(CC)S(=O)(=O)NCC1COc2ccccc2O1` (configuration not stated), the cytotoxicity at 10 µM came out at 0.347%.

As for `O=C(C1CC1)N1CCCC(C2=Nc3ccccc3S(=O)(=O)N2)C1` (configuration not stated), the cytotoxicity at 10 µM is -1.45%.

Turning to `C[S+]([O-])c1nncn1CC(=O)c1ccc(Cl)c(Cl)c1` (configuration not stated), the cytotoxicity at 10 µM was -4.34%.

As for `COCc1n[nH]c2c1CN(Cc1ccccn1)C2`, the cytotoxicity at 10 µM is -102%.

As for `Fc1cnc(N2CC[C@@H]3O[C@@H](COCc4cccnc4)CC[C@@H]32)nc1`, the cytotoxicity at 10 µM was 10.1%.

With `O=c1c(NCCc2ccc(O)cc2)c(NCc2ccccn2)c1=O`, the cytotoxicity at 10 µM is -2.72%.

As to `CNC(=O)c1sc2ccccc2c1CC1CCCCN1Cc1ncc[nH]1` (configuration not stated), the cytotoxicity at 10 µM amounted to 2.35%.

With `CCC(=O)N1CCC(c2nc(C)c3c(n2)N(C)CCC3)CC1`, the cytotoxicity at 10 µM was 4.26%.

`Cc1csc(CN(C)C(=O)Nc2cnn(CC3CCCO3)c2)n1` (configuration not stated): the cytotoxicity at 10 µM is -3.28%.

As to `Cc1cc(C)n(-c2nc(C(=O)NCCN3CCC(C)CC3)cs2)n1`, the cytotoxicity at 10 µM is 10.2%.

As for `COc1ccc(Cl)cc1NC(=O)CN1CCc2nc(NC(C)=O)sc2C1`, the cytotoxicity at 10 µM is -4.2%.

For `COc1ccc(CCCC(=O)N2CCCC(n3cncn3)C2)cc1` (configuration not stated), the cytotoxicity at 10 µM is -6.96%.

Consider `CCN1CC(CN(C)Cc2nc(-c3ccc(F)cc3F)oc2C)CC1=O` (configuration not stated), for which the cytotoxicity at 10 µM was -6.64%.

As to `CN(C)C(CNC(=O)c1nc(N2CCCC2)ncc1Cl)c1ccco1` (configuration not stated), the cytotoxicity at 10 µM was 5.92%.

With `CCC1CN(Cc2nnc(C3CC3)o2)CCC(=O)N1Cc1ccccc1` (configuration not stated), the cytotoxicity at 10 µM amounted to 0.0723%.

`CC(C)CC(=O)NCc1cccc(OCCN(C)C2CCOCC2)c1`: the cytotoxicity at 10 µM was found to be 11.5%.

As for `CS(=O)(=O)N1CCc2[nH]cnc2C12CCN(C(=O)c1cccnc1)CC2`, the cytotoxicity at 10 µM came to 2.62%.

For the compound `CN(CCO)Cc1nnc(C2CCN(CC3[C@H]4CNC[C@@H]34)CC2)n1C` (some centres not stated), the cytotoxicity at 10 µM is -0.517%.

As to `Cc1ccc(CN2CCC3(CC2)C(c2ccccc2)CC(=O)N3C)o1` (configuration not stated), the cytotoxicity at 10 µM is -101%.

With `Cc1cc(CCC(=O)Nc2nncs2)nc(C2CCCN2)n1` (configuration not stated), the cytotoxicity at 10 µM is -28%.

In the case of `CCS(=O)(=O)CC(=O)N1CCCC1c1noc(C2CC2)n1` (configuration not stated), the cytotoxicity at 10 µM is -12.9%.

Take `CCOc1ncccc1NC(=O)N1CCc2ccccc2C1`: the cytotoxicity at 10 µM was -8.62%.

Consider `COC(=O)N1CCc2ccccc2C1C(=O)NCc1ccccn1` (configuration not stated), for which the cytotoxicity at 10 µM is -3.01%.

Consider `COc1cc2cc(C)c(SCCN3CCCCC3)nc2cc1OC`, for which the cytotoxicity at 10 µM was -0.883%.

Take `CS(=O)(=O)NCC1CCCN(c2ccc(C(F)(F)F)cn2)C1` (configuration not stated): the cytotoxicity at 10 µM was -17.3%.

As for `O=C(c1cnoc1)N1CCC[C@]2(C[C@H](Oc3ncccc3F)CO2)C1`, the cytotoxicity at 10 µM was -10.2%.

For the compound `Cc1cc(CNC(=O)c2ccc(F)c(COCC3CC3)c2)no1`, the cytotoxicity at 10 µM was -0.429%.

As for `Cc1cccc(CN2C(=O)C[C@H]3[C@@H]2CCN3Cc2ccccn2)n1`, the cytotoxicity at 10 µM worked out at 6.97%.

Consider `CCc1ccc(C(=O)N2CCCC(c3noc(CC)n3)C2)o1` (configuration not stated), for which the cytotoxicity at 10 µM is -3.97%.

For the compound `CCn1ncc2c1C(COC)CN(Cc1ccc(OC)cc1)C2` (configuration not stated), the cytotoxicity at 10 µM stood at 11.4%.

On to `Cc1cccc(S(=O)(=O)N2CC[C@H]3CO[C@H](CN(C)C)[C@H]3C2)c1`, for which the cytotoxicity at 10 µM is -92.1%.

With `CCc1nc(C)c(C(=O)N(C)Cc2cnc3ccccn23)o1`, the cytotoxicity at 10 µM was -1.94%.

Take `COc1ncc(-c2nccn2C(C)CCn2cccn2)cn1` (configuration not stated): the cytotoxicity at 10 µM was determined as 0.728%.

With `O=C1CC(c2ccc3ccccc3n2)c2c(n[nH]c2C2CCC2)N1` (configuration not stated), the cytotoxicity at 10 µM was -6.43%.

For the compound `Cc1nnc(NC(=O)CN2CCc3nn(C(C)C)c(=O)cc3C2)s1`, the cytotoxicity at 10 µM is -18.9%.

Regarding `O=S1(=O)CCC(NCCn2cncc2-c2ccc3c(c2)CCCO3)C1` (configuration not stated), the cytotoxicity at 10 µM is 2.97%.

Turning to `O=C(c1cnc2n1CCCC2)N1CCCC1`, the cytotoxicity at 10 µM was -10.6%.

Regarding `CCCN1CCC(c2nc3ccc(C)cn3n2)CC1`, the cytotoxicity at 10 µM was -118%.

Turning to `Cc1cc(NC(=O)CN2CCc3cncnc3C2)no1`, the cytotoxicity at 10 µM was -11.5%.

Regarding `COC(=O)Cc1cn2cc(C(F)(F)F)ccc2n1`, the cytotoxicity at 10 µM came out at 9.21%.

With `CSCCN1CCN(c2nc(N)ncc2C)CC1`, the cytotoxicity at 10 µM turned out to be 1.54%.

`Cc1ccsc1[C@@H]1CCN(C(=O)CCCn2cncn2)C[C@H]1O`: the cytotoxicity at 10 µM was -6.91%.

Take `Cc1nc(CN2CCCC(Cn3cncn3)C2)nc2ccccc12` (configuration not stated): the cytotoxicity at 10 µM is -16.2%.

With `COc1ccccc1OCc1cc(C(=O)N2C[C@H](O)[C@@H](N(C)C)C2)n[nH]1`, the cytotoxicity at 10 µM came to 3.2%.

Turning to `CCn1nc(CC(C)C)cc1C(=O)N1CCOCC(O)C1` (configuration not stated), the cytotoxicity at 10 µM was -14.3%.

For `NC(=O)c1ccc(N2CCCCC2)c(NC(=O)c2cncc(Br)c2)c1`, the cytotoxicity at 10 µM is -9.41%.

Take `CCOCCN(C)C(=O)Nc1cccc2c1CCN(CC)C2`: the cytotoxicity at 10 µM was -49.3%.

As for `Cc1cnnn1Cc1nnn2c1CN(Cc1ccccn1)CCC2`, the cytotoxicity at 10 µM came to 9.73%.

As for `Cc1ccc(N2CCO[C@H]3CN(Cc4cccnc4)C[C@H]32)nn1`, the cytotoxicity at 10 µM was -81.3%.

For the compound `Cc1nn(C(C)C)c(C)c1S(=O)(=O)Nc1cccc(F)c1`, the cytotoxicity at 10 µM was -0.335%.

With `O=C(CCN1CCCCC1c1cc2ccccc2[nH]1)N1CCOCC1` (configuration not stated), the cytotoxicity at 10 µM worked out at 7.82%.

`CC(C)(C)c1noc(CCC(=O)N(CC2CCOC2)C2CC2)n1` (configuration not stated): the cytotoxicity at 10 µM amounted to 2.66%.

Consider `COCC(=O)NC(C)c1cccc(Br)c1` (configuration not stated), for which the cytotoxicity at 10 µM is -8.13%.

As to `CN1CCC2(CC1)CN(C(=O)c1cnccn1)Cc1ccccc12`, the cytotoxicity at 10 µM is -82.2%.

With `CC(C)(C)OC(=O)N[C@@H]1C[C@@H](O)CN(C(=O)c2cccc(F)c2)C[C@H]1O`, the cytotoxicity at 10 µM amounted to 0.187%.

Regarding `CCn1cnnc1CNC(=O)N1CCCC1`, the cytotoxicity at 10 µM is -3.3%.

For `COc1ccc(C)cc1-n1cnnc1C1CCOCC1`, the cytotoxicity at 10 µM was found to be 11.2%.

For `CCc1nc(C2CCCN2C(=O)c2cc3c(s2)CCC3)no1` (configuration not stated), the cytotoxicity at 10 µM is -5.86%.

As for `N#Cc1ccccc1N1CCCN(C(=O)CCc2ccco2)CC1`, the cytotoxicity at 10 µM is -8.48%.

Take `CC(=O)NC1CCCN(C(=O)Nc2cccnc2-n2cccn2)C1` (configuration not stated): the cytotoxicity at 10 µM is -15.3%.

`COc1cc(C)ccc1C(=O)N1CCC2(CCC(=O)N(C(C)C)C2)CC1`: the cytotoxicity at 10 µM was 3.76%.

Consider `CCN1C(=O)CCCC12CCCN(C(=O)c1ccncc1F)C2` (configuration not stated), for which the cytotoxicity at 10 µM was -3.27%.

For `Cc1cccc(C(=O)N2CCC3(CC(C(=O)N(C)C(C)C)=NO3)C2)c1` (configuration not stated), the cytotoxicity at 10 µM was -127%.

In the case of `COC(=O)C(O)C1CCN(CCc2ccccn2)CC1` (configuration not stated), the cytotoxicity at 10 µM is -7.64%.

The values above are taken from ChEMBL document CHEMBL4513216, “Probing the Open Global Health Chemical Diversity Library for Multistage-Active Starting Points for Next-Generation Antimalarials” (ACS Infect Dis, 2020).
